High-throughput results deposited in PubChem BioAssay by several laboratories.
MPTP block: blocks calcium-induced mitochondrial swelling | isolated mouse mitochondria, Ca2+ swelling absorbance, 30 min | inhibition, % at 10 µM | hit rate 1.4% among 360,000 | AID 602449;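 active = inhibition of 50% or more, scaled per plate between neutral and stimulator controls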;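 also: 0% = DMSO wells given calcium and 100% = 1 mM EGTA wells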
GPR7 antag: blocks human GPR7 receptor signaling. P48145. GPR7-expressing cells, fluorescence antagonist assay. inhibition, % at 4.4 µM. hit rate 1.1% among 290,000. AID 1861; in the data active = inhibition above about 16%, passing the limit was not always enough;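 also: cells stimulated with the agonist NPW; 0% = agonist with vehicle and 100% = vehicle without agonist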
OX1R antag-1: antagonists of human orexin 1 receptor (OX1R); O43613; OX1R-expressing cells, FRET antagonist read-out; inhibition, % at 6.6 µM; hit rate 1.8% among 330,000; AID 485270; in the data active = inhibition mostly above about 38%, no sharp cut-off; inactive = mostly below about 40%;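 also: 0% = agonist challenge alone and 100% = reference antagonist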
Target sequence (O43613 whole entry, looked up): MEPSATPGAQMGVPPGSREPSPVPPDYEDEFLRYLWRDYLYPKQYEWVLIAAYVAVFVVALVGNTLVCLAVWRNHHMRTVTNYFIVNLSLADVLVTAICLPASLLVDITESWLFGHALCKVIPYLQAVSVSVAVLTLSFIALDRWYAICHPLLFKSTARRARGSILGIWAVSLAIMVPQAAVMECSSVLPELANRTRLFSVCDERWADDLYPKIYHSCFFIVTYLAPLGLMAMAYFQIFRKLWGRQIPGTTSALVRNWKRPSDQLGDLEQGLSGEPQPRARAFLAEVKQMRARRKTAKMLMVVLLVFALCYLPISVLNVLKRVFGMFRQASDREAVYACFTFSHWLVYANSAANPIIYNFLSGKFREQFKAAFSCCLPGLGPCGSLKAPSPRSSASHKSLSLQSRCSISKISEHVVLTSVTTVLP
CHO parental Ca: signal in parental CHO cells, OX1R antagonist counter-screen; inhibition, % at 5.6 µM; parental CHO-K1, ATP-induced calcium, Fluo-8 fluorescence; AID 463079; hit rate 0.63% among 330,000;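 active = inhibition above that plate's mean sample inhibition plus 3 SD, cut at about 26% in these data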;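 also: 0% = ATP-challenged DMSO wells and 100% = DMSO wells without ATP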
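Assay system: parental CHO cells; Read-out basis: percent inhibition of ATP-evoked calcium rise, normalized to controls; Benchmarks: ATP and no-ATP DMSO wells; Compound dosing: single nominal dose of 5.6 µM per compound; Signal: Fluo-8 calcium dye fluorescence; Also added: ATP as calcium-mobilizing challenge; Repeats: singlicate.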
OX1R antag-2: antagonists of human orexin 1 receptor; O43613; CHO/OX1R cells, Fluo-8 calcium fluorescence, orexin A; inhibition, % at 5 µM; hit rate 0.43% among 330,000;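 active = inhibition above its plate's threshold, mean inhibition of all tested compounds on the plate plus 3 SD, cut at about 37% in these data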;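 also: 0% = orexin A challenge wells and 100% = SB-334867-A antagonist wells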
GPR7 antag conf: confirmation of human GPR7 antagonists | hit rate 52% among 2,400 | inhibition, % at 4.4 µM | AID 1952 | GPR7-expressing cells, calcium fluorescence antagonist mode | shares compounds with GPR7 antag; in the data active = inhibition above about 24%;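 also: stimulated with the GPR7 agonist NPW; 0% = agonist plus vehicle and 100% = vehicle alone without agonist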
MCHR1 antagonist: counter-screen for GPR7 antagonists: antagonists of human MCHR1. shares compounds with GPR7 antag. MCHR1-expressing cells, fluorescence antagonist assay. inhibition, % at 4.4 µM. hit rate 62% among 2,400. AID 2148; in the data active = inhibition above about 22%;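 also: 0% = vehicle with agonist and 100% = vehicle without agonist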
* hit, by the source's call; . = no result given. Only some compounds are listed: those with a hit (about 3.8% of all), similar ones and a draw of the others.

SMILES	MPTP block	GPR7 antag	OX1R antag-1	CHO parental Ca	OX1R antag-2	GPR7 antag conf	MCHR1 antagonist
N=c1c(C(=O)NCCc2ccccc2)cc2c(=O)n3ccccc3nc2n1Cc1ccco1	-0.1	28.0*	22.8	-30.2	-34.2	51.8*	49.5*
COCCN1Cc2cccc(C(=O)Nc3ccc(S(=O)(=O)N4CCCCC4)cc3)c2C1=O	1.1	24.1*	4.1	11.8	-1.5	-7.3	-8.8
COc1ccc2c(c1)C(=O)C(=O)N2CC1COc2ccccc2O1 (configuration not stated)	0.3	30.7*	-6.7	-10.6	-5.5	20.5	26.7*
Cc1ccc(Nc2c(-c3ccccn3)nc3cc(C)ccn23)cc1	5.1	-2.2	25.7	-18.6	-38.6	.	.
O=C(N/N=C/c1c[nH]c2ccccc12)c1ccc2c(c1)OCCO2	0.6	-0.8	13.4	-6.8	-10.7	.	.
CCCCCCCCN1C(=O)[C@H](CC(=O)N2CCCCC2)C[C@@]2(C(=O)OC)CC(C)(C)CC=C12	0.8	.	.	.	.	.	.
CCOC(=O)c1c(C)[nH]c(C)c1C(=O)COC(=O)/C=C/c1cccc(Cl)c1	-0.2	-12.1	48.7	-8.5	-9.7	.	.
N#Cc1nc(COc2ccc(Cl)cc2)oc1N1CCN(Cc2ccccc2)CC1	-1.9	48.5*	19.6	-11.7	-11.9	49.5*	47.0*
O=C1Nc2ccc(S(=O)(=O)N3CCCC3)c3cccc1c23	0.6	-0.5	18.8	-5.8	-8.2	.	.
CCOC(=O)c1cc(-c2ccc(OC)cc2F)nc2c1c(C)nn2CCC#N	1.1	29.4*	10.2	-26.3	-20.6	33.2*	22.7*
CCOC(=O)[C@]12CCC=C1N(CCC1=CCCCC1)C(=O)[C@H](CC(=O)NCc1ccc(OC)c(OC)c1)C2	-2.7	.	.	.	.	.	.
CCCN(CCC)CCOc1cc(C)ccc1C(C)C	3.2	24.4*	15.3	-24.1	-31.4	31.0*	19.5
Cc1ccc(-c2csc(NC(=O)C3CCN(S(=O)(=O)c4cccs4)CC3)n2)cc1	11.8	39.3*	14.8	22.4	6.3	43.4*	56.9*
O=C(CC1C(=O)NCCN1Cc1ccccc1)NC1CCCCC1 (configuration not stated)	-0.4	.	.	.	.	.	.
COC(=O)c1ccc(CSc2nc3ccccc3c(=O)n2CC(C)C)o1	2.0	2.1	16.3	-33.4	-21.8	.	.
O=C(Nc1ccc(C(=O)NCCCN2CCCCC2)cc1)C1=CSCCO1	-1.3	-10.2	5.2	-1.7	7.2	.	.
CCCNc1c(NS(=O)(=O)c2ccc3c(c2)CCCC3)c(=O)oc2ccccc12	-1.0	-18.7	25.6	-18.9	-24.9	.	.
CC(CCc1ccccc1)NC(=O)COC(=O)c1ccc(S(C)(=O)=O)c([N+](=O)[O-])c1 (configuration not stated)	0.1	52.1*	69.4*	18.3	5.7	92.1*	48.0*
O=C(Nc1c(-c2ccccc2)[nH][nH]c1=O)c1ccc(Br)cc1	-2.3	.	.	.	.	.	.
Cc1c(Cl)cccc1NC(=S)NCc1ccccc1	3.5	2.4	8.1	-8.1	-12.2	.	.
O=C1NC(=S)S/C1=C\c1coc2ccccc2c1=O	28.5	27.2*	64.4*	-14.6	-9.1	0.8	18.5
COc1ccc(N2CCN(c3oc(COc4ccc(Cl)cc4Cl)nc3C#N)CC2)cc1	1.0	40.7*	5.1	-0.9	-13.5	53.8*	34.9*
CCNc1nc(OCCNS(=O)(=O)c2cc(C)ccc2C)nc(N(C)C)n1	-1.8	-5.8	40.2	-2.8	-7.9	.	.
CCOc1ccc(CSCCNC(=S)Nc2ccc(OC)cc2)cc1	16.7	-6.5	17.5	-36.2	-14.4	.	.
COc1ccccc1N1CCN(CC(=O)Nc2ccc(C)c(F)c2)CC1	-0.6	26.5*	2.6	-28.5	-14.2	-2.6	1.1
SMILES	MPTP block	GPR7 antag	OX1R antag-1	CHO parental Ca	OX1R antag-2	GPR7 antag conf	MCHR1 antagonist
COc1ccc(-c2onc(C)c2-c2cnn(-c3ccccc3)c2)c(O)c1C	-0.2	31.6*	19.6	-12.7	-29.8	24.8*	34.4*
COc1ccccc1OCC(O)Cn1c(=N)n(Cc2ccccc2)c2ccccc21 (configuration not stated)	5.1	25.3*	5.6	-12.6	-15.3	28.5*	35.2*
N#Cc1ccc(CN2CCN(CC(=O)NCCc3ccc(Cl)cc3Cl)CC2)cc1	-0.1	21.5*	6.0	-21.0	-23.7	30.6*	8.3
O=c1[nH]nc(Cc2ccc(Cl)cc2)c2ccccc12	1.5	1.1	22.0	-9.0	-24.2	.	.
CCCCNc1c(-c2cccc(-c3cc(C(C)=O)cs3)c2)nc2ccc(C)cn12	11.2	.	50.0	-14.9	-13.0	.	.
COc1ccc(-n2c(=O)c(CCC(=O)NCCc3ccccc3F)nc3ccccc32)cc1	-1.7	.	0.6	-19.2	-5.8	.	.
NC(=S)N=Nc1c(O)[nH]c2c(Br)cc(Br)cc12	-0.7	33.5*	34.4	-13.4	-23.9	9.3	27.6*
COc1ccc2nc(SCC(=O)Nc3nccs3)[nH]c2c1	0.9	0.1	9.9	6.6	-20.7	.	.
Cc1ccc2nc(C)c3c(c2c1)N(c1ccc(F)cc1)CC3	10.9	34.9*	8.9	-10.7	-7.0	42.4*	31.0*
Cc1ccc(O)c(NC(=O)C2CC(c3cccc(Br)c3)=NO2)c1 (configuration not stated)	1.2	-17.8	34.5	-4.8	-4.8	.	.
CCOCCCn1c(=N)c(C(=O)NCc2ccc3c(c2)OCO3)cc2c(=O)n3ccccc3nc21	.	22.1*	.	.	.	29.3*	19.3
CC1(C)OC1COc1c2ccoc2cc2oc(=O)ccc12 (configuration not stated)	-0.6	-3.2	10.7	-18.4	-25.1	.	.
Cc1ccc(Nc2cc(C)nc(-c3ccccc3O)n2)cc1	28.6	-8.2	27.9	-7.2	-14.3	.	.
CCOc1ccc(Oc2ccc(NC(=O)[C@@H](NC(N)=O)[C@@H](C)CC)cc2)cc1	0.8	-8.6	11.4	-4.3	-3.5	.	.
CCCCCn1c(N)c(-c2nc3ccccc3o2)c2c([N+](=O)[O-])nn(CC)c(=O)c21	23.3	-1.9	7.3	-8.7	-16.3	.	.
CCCCCCCCCCOC(=O)Cn1c(COc2ccc(Cl)cc2)[n+](C)c2ccccc21	0.2	60.2*	6.5	33.4*	21.3	66.4*	70.5*
CCOC(=O)c1ccc(NC(=O)c2cccc(S(=O)(=O)N3CCOCC3)c2)cc1	2.2	23.8*	45.9	33.0*	27.5	21.3	74.8*
COc1ccc(NC(=O)CSCC(=O)NC2(C)CCS(=O)(=O)C2)cc1 (configuration not stated)	-0.9	-18.3	7.0	-6.1	-19.3	.	.
O=C(CCNS(=O)(=O)c1ccc(Br)s1)Nc1ccc(Cl)cc1	35.8	32.0*	1.4	-6.0	-12.6	31.9*	29.5*
